procasp3 activ – procaspase-3 (human) activation | P42574 | recombinant procaspase-3 D3A, Ac-DEVD-pNA absorbance 405 nm | activation, % at 8.5 µM | 330,000 compounds, 0.11% hits | AID 463141;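 active means activation above the mean of all tested compounds plus 3 SD, cut at about 21% in these data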
Target sequence (P42574 whole entry D9A/D28A/D175A): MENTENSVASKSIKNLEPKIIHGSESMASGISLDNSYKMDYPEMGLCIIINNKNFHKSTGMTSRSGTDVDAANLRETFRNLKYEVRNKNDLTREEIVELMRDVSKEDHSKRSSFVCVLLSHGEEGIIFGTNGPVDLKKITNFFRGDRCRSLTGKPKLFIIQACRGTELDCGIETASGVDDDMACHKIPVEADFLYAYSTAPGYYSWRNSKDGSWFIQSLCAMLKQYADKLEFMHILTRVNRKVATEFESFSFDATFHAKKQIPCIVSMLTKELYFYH
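assay system = Procaspase-3 D3A mutant | signal = absorbance at 405 nm, 0 and 120 min | times = 1 h preincubation plus 2 h reaction at 25 °C | repeats = single replicate | read-out = % activation between DMSO and enzyme-spiked controls | medium = Zinc-free HEPES saline buffer with Triton X-100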
MsrA act – activators of bovine methionine sulfoxide reductase A; purified bovine MsrA, absorbance read-out; activation, % at 10.6 µM; 360,000 compounds, 0.3% hits; in the data active means activation above about 7.5%
proCasp7 act – activates human procaspase-7, counter-screen for procaspase-3 activators; 330,000 compounds, 0.093% hits; activation, % at 8.5 µM; P55210; recombinant procaspase-7, Ac-DEVD-pNA absorbance 405 nm; D23A/D198A/D206A triple mutant, cannot self-cleave; scale: DMSO 0, 5 µM enzyme 100;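 active means percent activation above the screen-wide mean plus 3 SD, cut at about 25% in these data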
Target sequence (P55210 whole entry D23A/D198A/D206A): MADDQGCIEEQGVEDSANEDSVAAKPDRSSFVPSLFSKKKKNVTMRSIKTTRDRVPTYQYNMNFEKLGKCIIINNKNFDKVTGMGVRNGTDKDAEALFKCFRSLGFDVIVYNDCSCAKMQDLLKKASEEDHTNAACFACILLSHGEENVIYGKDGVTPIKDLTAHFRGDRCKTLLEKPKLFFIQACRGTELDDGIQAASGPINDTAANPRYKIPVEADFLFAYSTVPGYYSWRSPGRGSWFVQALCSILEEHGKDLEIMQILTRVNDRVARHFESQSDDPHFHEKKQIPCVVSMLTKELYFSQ
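Assay system: Uncleavable procaspase-7 mutant enzyme; Input: 2 µM procaspase-7 mutant as dispensed; Also added: DEVD-pNA substrate; Medium: Zinc-free HEPES pH 7.4 with 300 mM NaCl, 0.01% Triton X-100; Timing: 1 h compound preincubation, 2 h substrate cleavage, 25 °C; Measured by: Epi-absorbance of released pNA at 405 nm, two timepoints.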
MsrA inhibitor – bovine MsrA inhibition. 360,000 compounds, 0.75% hits. AID 651718. purified bovine MsrA, absorbance read-out. inhibition, % at 15.5 µM
MsrA inh confirm – bovine MsrA inhibition, confirmed; shares compounds with MsrA inhibitor; purified bovine MsrA, absorbance read-out; inhibition, % at 15.5 µM; 2,300 compounds, 41% hits;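 further: coupled to thioredoxin reductase with NADPH and selenocystamine and DMSO as substrate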
A number is an active result; 0 = inactive; - = no result given. Rows were chosen to be rich in hits. Some 1.2% of all compounds tested hit in one or more screens of this group. Unless noted, no stated cut-off is given here; in the data, active means inhibition above about 4.5%; inactive means the rest.

SMILES	procasp3 activ	MsrA act	proCasp7 act	MsrA inhibitor	MsrA inh confirm
COc1ccc(/C=C(\CC(=O)O)c2nc3ccccc3s2)cc1O	0	0	0	5.6	0
COc1ccc(S(=O)(=O)/N=C2\C=C(Nc3ccc(O)cc3)C(=O)c3ccccc32)cc1	0	0	0	34.8	33.5
COc1cc(/C=C2\C(=O)ON=C2c2ccccc2)cc(Br)c1O	0	0	0	5.5	0
CCN(CC)C(=O)[C@H]1C[C@@H]2[C@H](C[C@@H](c3ccccc3)[C@H]1C)N(c1ccc(F)cc1)C(=O)N2C/C=C(\C)CCC=C(C)C	-	-	-	0	-
COCC(=O)N(Cc1ccccc1)c1ccccn1	0	0	0	0	-
COc1cc(/C=C/C(=O)Nc2ccncc2)cc(OC)c1OC	0	0	0	4.7	0
CCOC(=O)C1=C(C(=O)OCC)C2N(Cc3ccc(C(F)(F)F)cc3)c3ccccc3[C@@]23C[C@@H](C(=O)OC)N(S(=O)(=O)c2ccc(OC)cc2)C3=N1 (stereo not given in full)	-	-	-	0	-
O=C(NN=Cc1ccc(OC(F)F)cc1)c1ccc(NS(=O)(=O)c2cccs2)cc1	0	0	0	5.5	0
CC1=C(c2ccc(C)cc2)[N+](=O)C(C)(C)N1[O-]	0	0	0	0	-
O=C(Nc1sc2c(c1C(=O)O)CCCC2)c1cccs1	0	0	0	0	-
CN1OC[C@@H]2CN(C(=O)c3ccc([N+](=O)[O-])cc3)[C@H](c3ccccc3Br)C[C@@H]21	-	-	-	0	-
O=c1cnn(-c2ccccc2)c(-c2ccccc2)c1	0	0	0	12.5	9.5
COC(=O)c1cc2c(c3c4cc(OC)ccc4n(S(=O)(=O)c4ccc(F)cc4)c13)C(=O)N(C)C2	-	-	-	0	-
CN(C)c1oc(-c2cccs2)nc1C#N	0	0	0	4.9	0
COc1ccc(S(=O)(=O)Nc2cc(C(C)C)c(O)cc2C)cc1	0	0	0	0	-
CCOc1cc(/C=C2/C(=O)ON=C2C)cc(Br)c1O	0	0	0	5.0	0
COc1ccc(C(=O)NNC2=NC(C)(C)Cc3ccccc32)cc1	0	0	0	0	-
CCN(CC)CCCNC(=O)c1cc2cc(Cl)ccc2nc1N	-	-	-	0	-
CCOc1ccccc1NC(=S)NC(=O)C1CC1	0	0	0	7.4	7.2
CN(C)/C=N/c1nc2nccc(-c3cccs3)n2n1	0	0	0	7.1	6.1
CN1CCCCC(NC(=O)COCc2ccccc2)C1=O (stereo not given)	-	-	-	0	-
O=C(O)CC1S/C(=N/N=C/c2ccc(-c3ccc(Cl)c([N+](=O)[O-])c3)o2)NC1=O (stereo not given)	0	0	0	5.4	0
CCOc1cc(/C=N/N=C2/NC(=O)C(CC(=O)O)S2)ccc1OCc1ccc(Cl)cc1 (stereo not given)	0	0	0	0	-
O=C(NCCc1ccccc1)c1ccco1	0	0	0	0	-
Clc1ncccc1-c1nc2ccccc2s1	0	0	0	0	-
SMILES	procasp3 activ	MsrA act	proCasp7 act	MsrA inhibitor	MsrA inh confirm
Cc1ccccc1Nc1c(N)c(=O)oc2ccccc12	0	0	0	6.1	7.8
CC1(C)OC(=O)C(=NNc2ccccc2C(=O)O)C(=O)O1	0	0	0	4.9	0
O=c1[nH]cnc2sc(-c3ccccc3)cc12	0	0	0	0	-
O=C(O)C1CCCN1C(=O)c1cccc(Cl)c1 (stereo not given)	-	-	-	0	-
COc1cc(/C=C/C(=O)Nc2ccc(S(=O)(=O)Nc3ncccn3)cc2)ccc1OCC#N	-	0	-	4.9	0
CN(C)CCCNC(=O)c1c(N)[nH]c(C(=O)c2ccc(Br)cc2)c1-c1ccc(Br)cc1	-	-	-	0	-
COc1ccc(C2CC(c3ccccc3Br)=NN2c2ccc(S(N)(=O)=O)cc2)cc1 (stereo not given)	0	0	0	0	-
CC1=C(c2ccc(F)cc2)[N+](=O)C(C)(C)N1[O-]	0	0	0	4.8	0
COc1ccc(N2CCN(S(=O)(=O)c3cccc4nsnc34)CC2)cc1	0	0	0	0	-
O=C(NCCOc1ccccc1)C1CCC(=O)N(CCCN2CCOCC2)C1 (stereo not given)	0	0	0	0	-
C[C@@H]1C=CCCO[C@]12C(=O)N(Cc1ccc(F)cc1)c1ccccc12	-	-	-	0	-
Cc1ccccc1Nc1ncnc2[nH]ncc12	-	0	-	14.2	11.6
NC(=O)Cc1nc(-c2ccc(F)cc2)cs1	0	0	0	0	-
COCc1[nH]nc2c1C(c1ccc(F)cc1)NC2=O (stereo not given)	-	-	-	0	-
Cc1ccc(/C=N/N=C2/NC(=O)C(CC(=O)Nc3ccccc3)S2)o1 (stereo not given)	0	0	0	0	-
Oc1cccc(/C=N/Nc2ncnc3c2ncn3Cc2ccccc2)c1	0	0	0	4.8	5.2
CCOc1cc(/C=C2/NC(=O)NC2=O)cc([N+](=O)[O-])c1O	0	0	0	5.6	0
O=C(c1ccccc1)N1CCC2CCN(CCc3ccccc3)CC21 (stereo not given)	-	-	-	0	-
Nc1ccc(C(=O)N/N=C\C=C\c2cccc([N+](=O)[O-])c2)cc1	0	0	0	9.9	6.8
CN(C)/C(CN1CCN(C=O)CC1)=C1\N=C(c2ccccc2)OC1=O	0	0	0	6.0	5.3
O=C(N/N=C/C=C/c1ccccc1)c1ccncc1	0	0	0	8.0	6.9
COc1cc2c(cc1C=O)OC(C)C2 (stereo not given)	0	0	0	0	-
COC(=O)C1=C(C)N(C)C(=NCc2ccc(OC)cc2)NC1c1cccc(F)c1 (stereo not given)	-	-	-	0	-
Cc1ccc(/C=N/N=C2/NC(=O)CS2)o1	0	0	0	5.5	0
CS(=O)(=O)c1ccc(-c2nnc(NC(=O)c3ccc(S(=O)(=O)N4CCCC4)cc3)o2)cc1	0	0	0	5.1	0
SMILES	procasp3 activ	MsrA act	proCasp7 act	MsrA inhibitor	MsrA inh confirm
CC1(C)CC(=O)C=C(c2ccccc2F)C1=O	-	-	-	0	-
Cc1ccccc1NC1=C/C(=N\S(=O)(=O)c2cccs2)c2ccccc2C1=O	0	0	0	16.0	29.3
Cc1ccc(Nc2ccc(C(F)(F)F)cc2[N+](=O)[O-])cc1	0	0	0	10.0	17.5
CCC(C(=O)OC)n1cnc2scc(-c3ccc(C)c(C)c3)c2c1=O (stereo not given)	0	0	0	7.5	5.3
O=C(Nc1ccc(F)cc1)/C(=C1/CCCCCN1)[N+](=O)[O-]	0	0	0	6.4	0
NS(=O)(=O)c1ccc(NC(=S)NNC(=O)c2ccc(Br)o2)cc1	0	0	0	4.9	0
CCOC(=O)C1=CCN(S(=O)(=O)c2ccc(Br)cc2)C1c1cccc(Cl)c1 (stereo not given)	-	-	-	0	-
COC(=O)c1cc2c(c3c4cc(OC)ccc4n(C(=O)c4ccccc4)c13)C(=O)N(Cc1ccco1)C2	-	-	-	0	-
